# Calls of active or inactive are those of the source. No cut-off for these calls is given here.
# Legend:
# [1] = molecular target: T1, WD repeat-containing protein 5 (Homo sapiens, UniProt P61964)
# [2] = molecular target: T1, WD repeat-containing protein 5; test: Binding affinity to WDR5 (unknown origin) assessed as inhibition of WDR5-MLL1 protein-protein interaction by TR-FRET assay
# [3] = molecular target: T1, WD repeat-containing protein 5; test: Binding affinity to N-terminal FLAG-tagged human full-length WDR5 […] assessed as change in melting temperature at 10 uM by differential scanning fluorimetry
# Summary of the method: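 Thermal shift (differential scanning fluorimetry) on WDR5, with compounds at 10 μM. Samples were run in triplicate, and ΔTm is the average melting-temperature shift read by fluorescence.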
# [4] = Apparent permeability from apical to basolateral side in MDCK cells; type: ADME, cell-based, Canis lupus familiaris; conditions: dog
# [5] = Protein binding in plasma (unknown origin) assessed as unbound fraction; type: ADME, cell-free
# Homo sapiens = species: Homo sapiens; test: Inhibition of human MLL1/WDR5/RBBP5/ASH2L/DPY30 complex assessed as reduction in histone methyl-transferase activity using H3-peptide as substrate
# [6] = Solubility of the compound; type: physicochemical
# Summary of the method: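 Kinetic solubility, measured by an outside contract lab using a standard commercial assay format.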
# [7] = molecular target: T1, WD repeat-containing protein 5; test: Binding affinity to N-terminal FLAG-tagged human full-length WDR5 expressed in HEK293T cells harboring human C-terminal HA-tagged c-MYC assessed as disruption of WDR5-c-MYC protein-protein interaction at 50 uM by SDS-PAGE based immunoblot assay; type: cell-based
# [8] = molecular target: T1, WD repeat-containing protein 5; test: Binding affinity to N-terminal FLAG-tagged human full-length WDR5 expressed in HEK293T cells harboring human C-terminal HA-tagged c-MYC assessed as disruption of WDR5-RBBP5 protein-protein interaction at 50 uM by SDS-PAGE based immunoblot assay; type: cell-based
# Summary of the method: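 HEK293 cells expressing FLAG-WDR5 and c-MYC-HA were kept in DMEM with 10% FBS, hygromycin B 50 μg/mL and puromycin 100 ng/mL. Lysates in Tris pH 8.0/NaCl/EDTA/1% Triton buffer were treated with compound at 50 μM or 6.25–50 μM. α-FLAG magnetic M2 beads, 2 h at 4 °C, then SDS-PAGE and α-RBBP5 immunoblot. Quantified against vehicle; at least two independent repeats.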
Structure (SMILES),Kd [1] [nM],also measured
O=C(O)c1cc(OC(F)(F)F)cc(NS(=O)(=O)c2cc(Br)cc(Cl)c2O)c1O,51,inhibition [2]: inactive
N#CC1(c2ccc(O)c(NS(=O)(=O)c3cc(Br)ccc3O)c2)CCCC1,614,–
N#CC1(c2cc(NS(=O)(=O)c3cc(Br)ccc3O)cc(C(=O)O)c2)CCC1,229,inhibition [2]: inactive
O=S(=O)(Nc1cc(OC(F)(F)F)ccc1O)c1cc(Br)ccc1O,549,–
O=C(O)c1cc(OC(F)(F)F)cc(NS(=O)(=O)c2cc(Br)ccc2O)c1O,137,–
O=C(O)c1cc(S(F)(F)(F)(F)F)cc(NS(=O)(=O)c2cc(Br)cc(Cl)c2O)c1O,31,ΔTm [3]: 8.42 °C
N#CC1(c2ccc(O)c(NS(=O)(=O)c3cc(Br)ccc3O)c2)CCC1,289,ΔTm [3]: 2.63 °C; Papp [4]: 27.8 ×10⁻⁶ cm/s; Fu [5]: < 0.0005%; inhibition (Homo sapiens): Active; solubility [6]: > 100 µM
O=C(O)c1cc(Cl)cc(NS(=O)(=O)c2cc(Br)ccc2O)c1,2880,–
O=C(O)c1cc(NS(=O)(=O)c2cc(Br)cc(Cl)c2O)cc(S(F)(F)(F)(F)F)c1,29,inhibition [2]: inactive; inhibition (Homo sapiens): Active
CNC(=O)c1cc(NS(=O)(=O)c2cc(Br)ccc2O)cc(S(F)(F)(F)(F)F)c1,848,–
O=C(O)c1cc(S(F)(F)(F)(F)F)cc(NS(=O)(=O)c2cc(Br)cc3cccnc23)c1O,47,–
CNC(=O)c1cc(S(F)(F)(F)(F)F)cc(NS(=O)(=O)c2cc(Br)cc(Cl)c2O)c1O,190,Activity [7]: Active
COc1ccccc1S(=O)(=O)Nc1cc(Cl)ccc1O,> 40000,–
CS(=O)(=O)c1cc(Cl)cc(NS(=O)(=O)c2cc(Br)ccc2O)c1,1880,Papp [4]: 4.79 ×10⁻⁶ cm/s; Fu [5]: 0.004%; solubility [6]: > 100 µM
CNC(=O)c1cc(C2(C#N)CCC2)cc(NS(=O)(=O)c2cc(Br)ccc2OC)c1O,906,Activity [7]: Active
CS(=O)(=O)c1cc(Cl)cc(NS(=O)(=O)c2cc(Br)cc(Cl)c2O)c1O,123,Activity [7]: Active; inhibition (Homo sapiens): Active
CS(=O)(=O)c1cc(S(F)(F)(F)(F)F)cc(NS(=O)(=O)c2cc(Br)cc(Cl)c2O)c1O,45,Papp [4]: 18.6 ×10⁻⁶ cm/s; Fu [5]: < 0.0003%; solubility [6]: > 100 µM

Structure (SMILES),Kd [1] [nM],also measured
CS(=O)(=O)c1cc(NS(=O)(=O)c2cc(Br)cc(Cl)c2O)cc(C2(C#N)CCC2)c1,215,–
O=C(O)c1cc(Cl)cc(NS(=O)(=O)c2cc(Br)ccc2O)c1O,223,ΔTm [3]: 4.05 °C
N#CC1(c2cc(NS(=O)(=O)c3cc(Br)cc4cccnc34)c(O)c(C(=O)O)c2)CCC1,104,–
COc1ccc(Cl)cc1S(=O)(=O)Nc1cc(Cl)ccc1O,8410,–
N#CC1(c2ccc(O)c(NS(=O)(=O)c3cc(Br)ccc3O)c2)CC1,852,inhibition [2]: inactive
N#CC1(c2cc(NS(=O)(=O)c3cc(Br)ccc3O)c(O)c(C(=O)O)c2)CCC1,67,ΔTm [3]: 3.9 °C; Activity [8]: Active; Activity [7]: Active
CS(=O)(=O)c1cc(Cl)cc(NS(=O)(=O)c2cc(Br)cc3cccnc23)c1O,385,Activity [7]: Active
COc1ccc(Br)cc1S(=O)(=O)Nc1cc(Cl)cc(C(=O)O)c1O,431,–
COc1ccc(I)cc1S(=O)(=O)Nc1cc(Cl)ccc1O,8390,–
CS(=O)(=O)c1cc(C2(C#N)CCC2)cc(NS(=O)(=O)c2cc(Br)ccc2O)c1O,349,–
O=C(O)c1cc(C2CC2)cc(NS(=O)(=O)c2cc(Br)ccc2O)c1O,184,Activity [8]: Active; inhibition [2]: inactive; Activity [7]: Active
O=C(O)c1cc(C2CC2)cc(NS(=O)(=O)c2cc(Br)cc(Cl)c2O)c1O,207,–
CNC(=O)c1cc(NS(=O)(=O)c2cc(Br)cc(Cl)c2O)cc(C2(C#N)CCC2)c1,128,–
CS(=O)(=O)c1cc(C2(C#N)CCC2)cc(NS(=O)(=O)c2cc(Br)cc3cccnc23)c1O,272,–
COc1ccc(Br)cc1S(=O)(=O)Nc1ccccc1O,> 40000,–
CS(=O)(=O)c1cc(NS(=O)(=O)c2cc(Br)ccc2O)cc(S(F)(F)(F)(F)F)c1,511,Papp [4]: 16.1 ×10⁻⁶ cm/s; Fu [5]: 0.002%; solubility [6]: > 100 µM
CNC(=O)c1cc(S(F)(F)(F)(F)F)cc(NS(=O)(=O)c2cc(Br)cc3cccnc23)c1O,122,–

# From ChEMBL document CHEMBL4414651, “Discovery and Optimization of Salicylic Acid-Derived Sulfonamide Inhibitors of the WD Repeat-Containing Protein 5-MYC Protein-Protein Interaction” (J Med Chem, 2019)
